According to PubChem BioAssay AID504383 (The Scripps Research Institute Molecular Screening Center, 2011):
Hit rate of the full screen: of about 2,500 compounds, about 1,200 (48%) were called active.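 The calls were made as follows: active = mean activation above the low control average plus 3 SD, as set in the primary screen (cut at about 12% in these data); inactive = the rest.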 So high a share suggests a set chosen from earlier hits. The list shows a part of the results.

Biological target: Troponin I, cardiac muscle (Homo sapiens) + Troponin T, cardiac muscle (Homo sapiens) + Troponin C, slow skeletal and cardiac muscles (Homo sapiens) (UniProt P19429+P45379+P63316)
Test: cardiac RTF calcium sensitivity activators, confirmation, biochemical, IANBD-TnC fluorescence, triplicate (AID 504383);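 also: 0% = DMSO at 0.472 mM calcium and 100% = DMSO at 2.9 mM calcium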
Settings: IANBD-labeled cardiac RTF, Ca2+ sensitivity fluorescence; at 7.2 µM; stronger effect = higher value; scaled from EC20 to saturating calcium; tested at EC20 calcium, 0.472 mM
In short: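 Assay system: labelled regulated thin filaments / Timing: 15 min at 25 °C / Detection: fluorescence intensity of labelled filaments / Measure: fluorescence gain scaled between EC20 and EC100 calcium controls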

activation, inactive:
COc1ccc(OC(C)C(=O)Nc2cccc(OC)c2)cc1 (stereo unspecified) 7.49%, CN1CCc2c(sc3nc(SCC(N)=O)n(-c4ccccc4)c(=O)c23)C1 3.18%, CCOC(=O)N1CCC(Nc2nc3ccccc3nc2NS(=O)(=O)c2ccc(Cl)cc2)CC1 11.1%, COC(=O)C1CSc2[nH]c(=O)sc2C1c1ccccc1 (stereo unspecified) 8.86%, COc1cccc2c1C(=O)c1c(O)c3c(c(O)c1C2=O)CC(O)(C(C)=NNC(=O)c1ccc(Cl)c(Cl)c1)CC3OC1CC(N)C(O)C(C)O1 (stereo unspecified) 5.43%, COc1ccc(-c2cc(C(F)(F)F)c3c(N)c(C(=O)NCCSC)sc3n2)cc1 5.88%, CC1(C)CC(=O)C=C(NCc2ccc(Cl)c(Cl)c2)C1 3.4%, O=C([O-])c1ccccc1-[n+]1c(-c2ccccc2)cc(-c2ccccc2)cc1-c1ccccc1 7.07%, Cc1ccc(C)c(C2=NNC(=O)CC2)c1 2.35%, O=C(c1cc(-c2cccs2)nn1-c1ccccc1)N1CCN(S(=O)(=O)c2ccccc2)CC1 3.27%, O=C(c1ccccc1Nc1ccc(SC(F)F)cc1)N1CCCCC1 5.45%, CN(C)c1ccc(/C=C/C(=O)c2ccc(O)cc2)cc1 1.84%, Cc1c(C2Nc3ccccc3NC3=C2C(=O)CC(C)(C)C3)cnn1C (stereo unspecified) 4.72%, NC(=O)N/N=C/c1ccc(N2CCOCC2)s1 3.82%, Cc1ccc(NC(=O)C(C)Sc2nnc(C)n2C2CC2)cc1S(=O)(=O)N1CCOCC1 (stereo unspecified) 7.55%, CCCCN1C(=O)/C(=C/C=C2\SCCN2C)SC1=S 7.61%, Cc1cc(N2CCCC2)ccc1/C=C1\NC(=S)N(C)C1=O 11.3%, C=CCOc1ccc(C2OC34CCCCC3C(C#N)(C#N)C2(C#N)C(=N)O4)cc1 (stereo unspecified) 11.3%, O=C1S/C(=C\c2ccc(N3CCOCC3)o2)C(=O)N1Cc1ccc(F)cc1 3.92%, CCOc1ccc(NC(=S)c2ccncc2)cc1 6.9%, COc1ccc(CCC(=O)N2CCc3ccccc32)cc1 6.5%, Cc1ccc(S(=O)(=O)N2CCOCC2)cc1NC(=O)CSc1nccn1C 11.4%, COCCn1c(SCC#N)nnc1-c1ccc([N+](=O)[O-])cc1 4.93%, Cc1sc2nc(COC(=O)c3cccc(S(=O)(=O)N(C)c4ccccc4)c3)[nH]c(=O)c2c1C 2.91%, C=CCn1c(C)cc(-c2csc(N)n2)c1C 9.08%, CN1C=CC2=C(C#N)C(N)C(C#N)(C#N)[C@H](c3ccccc3)[C@H]2C1 (stereo partly specified) 6.1%, CCC(=O)N1CCN(c2nc(C)nc3sc(C)c(C)c23)CC1 4.34%, O=C(NN=Cc1c(O)ccc2ccccc12)c1ccncc1 9.86%, C/C(=N/NC(=O)c1ccncc1)c1cc2ccc(O)cc2oc1=O 4.52%, O=C(c1ccc([N+](=O)[O-])cc1[N+](=O)[O-])n1cnc2ccccc21 -1.33%, COc1cc(/C=C/C(O)=C/C(=O)/C=C/c2ccc(O)cc2)ccc1O 8.41%, S=C1NC2=C(CCC/C2=C\c2ccccc2)C(c2ccccc2)N1 (stereo unspecified) 8.03%, CC(=O)N(C(C)=O)N1C(=O)c2cccc3c(N4CCOCC4)ccc(c23)C1=O 10.5%, Cc1ccc(S(=O)(=O)N2CC(C(=O)O)=CC[C@H]2c2ccc(Cl)cc2)cc1 4.74%, COc1ccc(-c2cc(C3CC3)nc(SCC(=O)c3cccs3)c2C#N)cc1 8.22%, CCC1(c2ccccc2)NC(=O)N(CC(=O)Nc2ccc(OC)nc2)C1=O (stereo unspecified) 11%, CCN1/C(=C/c2ccc3cc(C)ccc3[n+]2CC)Sc2cc(C)ccc21 2.46%, Cc1ccc(Cl)c(NC(=O)CN(C)CC(=O)Nc2ccc(F)c(F)c2F)c1Cl 2.04%, O=C(O)c1ccccc1-c1c2cc(I)c(=O)c(I)c-2oc2c(I)c(O)c(I)cc12 5.23%, O=C(O)CCCC(=O)Nc1ccc(C(=O)NCc2cccnc2)cc1 0.95%, CCN(CC)c1ccc2cc(NC(=O)CCC(=O)O)c(=O)oc2c1 4.16%, CC(Oc1ccc(S(=O)(=O)N2CCCC2)cc1[N+](=O)[O-])C(=O)N(C)c1ccccc1 (stereo unspecified) 6.91%, Cc1ccc2c(c1)c(/C=C/c1cc[n+](C)cc1)c(C)n2C 11%, CCCS(=O)(=O)N1CCC(C(=O)NCCCN2CCC(Cc3ccccc3)CC2)CC1 6.98%, O=C(c1ccncc1)N(Cc1ccccc1)Cc1nc2ccccc2c(=O)[nH]1 9.24%, CC1=Nc2ccccc2/C1=C\c1nc(-c2ccc(C(F)(F)F)cc2)oc1O 7.9%, O=C(NCc1cccnc1)/C(=C\c1ccc(-c2ccc(Cl)c(Cl)c2)o1)S(=O)(=O)c1ccccc1 5.91%, Cc1ccc(/C=C2\Oc3c(ccc(O)c3CN3CCN(C)CC3)C2=O)cc1 1.83%, CN(C)c1ccc(/C=C2\SC(=O)N(CCc3nnc(N)s3)C2=O)cc1 5.55%, C[C@@H]1C=C(C(=O)N2CCOCC2)O[C@H](OCc2ccc(CO)cc2)C1 6.41%, COC(=O)c1ccc2c(c1)NC1=C(C(=O)CC(C)(C)C1)C(c1ccncc1)N2 (stereo unspecified) 9.24%, CN1/C(=C\C=C(/C#N)C(=O)Nc2ccccc2F)C(C)(C)c2ccccc21 5.14%

activation, active:
C=CCn1c(=O)[nH]c2nc3cc(N=CN(C)C)c(C)cc3nc2c1=O 69.7%, CC1=NN(C(=O)c2ccccc2-n2cccc2)C(O)(C(F)(F)F)C1 (stereo unspecified) 15.7%, O=C(N/N=C/c1cc([N+](=O)[O-])ccc1N1CCNCC1)c1ccc([N+](=O)[O-])cc1 19%, COc1ccc(C2C(C#N)=C(N)N(c3cccnc3)C3=C2C(=O)CCC3)cc1Cn1cc([N+](=O)[O-])cn1 (stereo unspecified) 18.5%, COc1cc2cc(CN(Cc3cccnc3)C(=O)NCc3ccccc3)c(=O)[nH]c2cc1OC 324%, Cc1cc(C=C2C(=O)c3ccccc3C2=O)c(C)n1-c1ccccc1 94.4%, CCN(CC)c1ccc2c(c1)oc(=O)c1c(Cl)cc(=O)oc12 63.5%, N#C/C(=C/c1ccc(N2CCCCCC2)o1)c1cccc(F)c1 99.3%, CCOc1ccccc1N1CCN(CC(=O)N(CC(C)C)c2c(N)n(CC(C)C)c(=O)[nH]c2=O)CC1 35.3%, CCCCN1C(=O)/C(=C/C=C2\Oc3ccccc3N2CC)SC1=S 53.5%, O=C(CCc1ccc(S(=O)(=O)N2CCOCC2)cc1)OCC(=O)c1ccccc1 20.7%, CCN(CC(=O)Nc1ccccc1C(=O)NC1CC1)Cc1cccs1 89.2%, CCOC(=O)N1CCN(C(=S)Nc2ccccc2C)CC1 32.7%, O=C(/C=C/c1nc2ccccc2s1)N1CCCCCC1 35%, Cc1nc2c(C#N)cnn2c2c1CCN(Cc1ccccc1)N2C 389%, O=C(c1c[nH]c(C(=O)C(Cl)(Cl)Cl)c1)c1c(F)cccc1F 3920%, C=CCN1C=CC(=CC=C(C#N)C#N)C=C1 668%, CCC(C)NC(=O)C1CC(=O)N(CCc2ccc(F)cc2)C1 (stereo unspecified) 331%, CC(=O)Nc1ccc(Nc2c3c4c(cccc4n(C)c2=O)C(=O)c2ccccc2-3)cc1 26.1%, C=CCN1C(=O)c2cccc3c(N4CCCCC4)ccc(c23)C1=O 15.9%, CCC1(O)C(=O)OCc2c1cc1n(c2=O)Cc2cc3cc(O)ccc3nc2-1 (stereo unspecified) 16.1%, COc1ccccc1NC(=O)COC(=O)c1cnc(C)cn1 101%, Cc1ccc(NC(=O)Nc2ccc(F)cc2)cc1Cl 20.6%, CCN(CC(=O)Nc1ccccc1C(F)(F)F)C(=O)c1ccc(-n2nc(C)c(CCC(=O)OC)c2C)cc1 29.8%, COc1cccc(C(=O)NC2CC3CCCC(C2)N3CC(=O)Nc2ccc(N(C)C)cc2)c1 (stereo unspecified) 21.3%, O=C1S/C(=C\c2ccc(N3CCOCC3)o2)C(=O)N1c1ccccc1 62.9%, Nc1c(C(=O)c2ccc(Cl)cc2)sc2nsc(SCCN3CCOCC3)c12 12.7%, C/C(O)=c1/ccc2cccc3nc(C)nc1c23 62.2%, O=C(NCCc1ccc(F)cc1)c1cccc2c1C(=O)c1ccc(N3CCC(Cc4ccccc4)CC3)cc1S2(=O)=O 107%, Cc1ccnc(N2C(=O)c3cccc4c([N+](=O)[O-])ccc(c34)C2=O)c1 16.1%, CN1C(=O)/C(=C/C=C2\SCCN2C)OC1=S 31.5%, Cc1cccn2c(=O)c(/C=C3\SC(=S)N(CC(C)C)C3=O)c(NCCCOC(C)C)nc12 111%, CCC1SC(=Nc2cccc(C)c2)NC1=O (stereo unspecified) 143%, Cn1ncc2c(O/N=C(\N)c3ccc(C(F)(F)F)cc3)ncnc21 93.4%, COc1cccc(CNC(=O)CN(C)S(=O)(=O)c2cnc[nH]2)c1 151%, O=C(O)c1ccc(NC(=S)NC(=O)c2ccc(-c3ccccc3)cc2)cc1 78.4%, COc1ccc(C(=O)/C=C/c2cn(CC(O)CN3CCN(C)CC3)c3ccccc23)cc1OC (stereo unspecified) 133%, COc1ccccc1/C=C/C=C1\Oc2c(ccc(O)c2CN2CCN(CCO)CC2)C1=O 41.9%, O=S(=O)(c1ccc(F)cc1)N1CN(Cc2ccco2)c2nc3ccccc3nc21 19%
